Data taken from ChEMBL document CHEMBL3414544, “PAINS in the assay: chemical mechanisms of assay interference and promiscuous enzymatic inhibition observed during a sulfhydryl-scavenging HTS” (J Med Chem, 2015).
Calls of active or inactive are those of the source.

Legend:
[1] = Fluorescence quenching assessed as fluorescence signal reduction at 10 uM after 10 mins; type: physicochemical
Method in brief: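 CPM (20 μM final) and CoA (5 μM final) reacted to completion in assay buffer (stable plateau, usually ~5 min); adduct solution added to wells preplated with compound; shaken 5 min, equilibrated 5 min at room temperature; fluorescence intensity read as percent signal reduction versus DMSO controls. Flagged as quencher at >20% signal reduction at 10 μM final compound.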

[2] = Fluorescence quenching in HTS buffer with […] CoA assessed as fluorescence signal reduction at 10 uM after 10 mins; type: physicochemical
[3] = target: T1, Histone acetyltransferase RTT109 (Saccharomyces cerevisiae (strain ATCC 204508 / S288c) (Baker's yeast)) (UniProt Q07794); assay: Inhibition of Vps75-stimulated recombinant Saccharomyces cerevisiae histone acetyltransferase Rtt109 assessed as H3K56 acetylated product at […] after 45 mins by Slot bolt inhibiton assay
T1 sequence (whole entry): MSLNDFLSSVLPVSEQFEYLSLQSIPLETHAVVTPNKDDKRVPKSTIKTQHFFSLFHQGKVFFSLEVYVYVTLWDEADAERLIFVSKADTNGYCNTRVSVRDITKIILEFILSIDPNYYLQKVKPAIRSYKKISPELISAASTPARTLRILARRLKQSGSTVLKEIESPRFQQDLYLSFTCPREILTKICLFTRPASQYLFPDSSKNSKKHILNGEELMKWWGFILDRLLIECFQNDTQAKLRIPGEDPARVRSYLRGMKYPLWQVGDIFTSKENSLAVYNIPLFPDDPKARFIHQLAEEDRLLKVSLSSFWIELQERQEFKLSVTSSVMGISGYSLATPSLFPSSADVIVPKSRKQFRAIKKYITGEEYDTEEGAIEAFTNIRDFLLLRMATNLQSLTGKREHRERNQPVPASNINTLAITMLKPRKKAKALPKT

[4] = Fluorescence quenching in HTS buffer assessed as fluorescence signal reduction at 10 uM after 10 mins; type: physicochemical
[5] = target: T1, Histone acetyltransferase RTT109 (Saccharomyces cerevisiae (strain ATCC 204508 / S288c) (Baker's yeast)); assay: Inhibition of Vps75-stimulated recombinant Saccharomyces cerevisiae histone acetyltransferase Rtt109 assessed as H3K27 acetylated product at […] after 45 mins by Slot bolt inhibiton assay
[6] = Fluorescence quenching in HTS buffer with 20 uM 7-diethylamino-3-(4'-maleimidyl-phenyl)-4-methylcoumarin assessed as fluorescence signal reduction at 10 uM after 10 mins; type: physicochemical

| Compound | Activity [1] | Activity [2] | Activity [3] | Activity [4] | Activity [5] | Activity [6] |
| --- | --- | --- | --- | --- | --- | --- |
| O=C(O)c1ccc(S(=O)(=O)Nc2cc(Br)c(O)c3ccccc23)cc1 | Not Active | Not Active | Active | Not Active | Active | Not Active |
| CC(C)c1ccc(S(=O)(=O)Nc2cc(Sc3nc[nH]n3)c(O)c3ccccc23)cc1 | Not Active | Not Active | Active | Not Active | Active | Not Active |
| Cc1cc(C)c(S(=O)(=O)Nc2cc(Br)c(O)c3ccccc23)c(C)c1 | Not Active | Not Active | Active | Not Active | Active | Not Active |
| CCC(=O)OCCNc1cc(Sc2nnc(-c3ccccc3)s2)c2nonc2c1[N+](=O)[O-] | Not Active | Not Active | Active | Not Active | Active | Not Active |
| Cc1nnc(SC2CC(=O)N(c3ccc(Br)cc3)C2=O)s1 (stereo unspecified) | Not Active | Not Active | Active | Not Active | Active | Not Active |
| O=C1CC(Sc2nnc(-c3ccccc3)[nH]2)C(=O)N1c1ccc(Oc2ccccc2)cc1 (stereo unspecified) | Not Active | Not Active | Active | Not Active | Active | Not Active |
| O=[N+]([O-])c1cc(Br)c2nsnc2c1Sc1nnnn1C1CCCCC1 | Not Active | Not Active | Active | Not Active | Active | Not Active |
| O=C1CC(Sc2nnc(-c3ccccc3O)o2)C(=O)N1c1ccccc1 (stereo unspecified) | Not Active | Not Active | Active | Not Active | Active | Not Active |
| COc1ccc(Nc2nc(-c3ccc(C)cc3)[n+](Cc3ccccc3)s2)cc1.[Cl-] | Not Active | Not Active | Active | Not Active | Active | Not Active |
| O=C1CC(Sc2nnnn2-c2ccccc2)C(=O)N1c1ccc([N+](=O)[O-])cc1 (stereo unspecified) | Not Active | Not Active | Active | Not Active | Active | Not Active |
| [O-][Cl+3]([O-])([O-])[O-].c1ccc(C[n+]2sc(N(c3ccccc3)c3ccccc3)nc2-c2ccccc2)cc1 | Not Active | Not Active | Active | Not Active | Active | Not Active |
| COc1ccc(N2C(=O)CC(Sc3nnc(-c4ccccc4)o3)C2=O)cc1 (stereo unspecified) | Not Active | Not Active | Active | Not Active | Active | Not Active |
| CSc1nsc(SC2=CS(=O)(=O)c3ccccc32)n1 | Not Active | Not Active | Active | Not Active | Active | Not Active |
| CC(C)c1ccc(S(=O)(=O)Nc2ccc(O)c(Br)c2)cc1 | Not Active | Not Active | inactive | Not Active | inactive | Not Active |
| O=[N+]([O-])c1ccc(Sc2cccc(Cl)c2)c2nonc12 | – | – | Active | – | Active | – |
| Cc1ccc(-c2nc(Nc3ccccc3)s[n+]2CS(=O)(=O)c2ccccc2)cc1.[Cl-] | Not Active | Not Active | Active | Not Active | Active | Not Active |
| COc1cc(-c2nnc(SC3=CS(=O)(=O)c4ccccc43)o2)cc(OC)c1OC | Not Active | Not Active | Active | Not Active | Active | Not Active |
| Cc1ccc(-c2nnc(SC3CC(=O)N(c4ccc(Oc5ccccc5)cc4)C3=O)[nH]2)cc1 (stereo unspecified) | Not Active | Not Active | Active | Not Active | Active | Not Active |
| Cn1c(Sc2ccc([N+](=O)[O-])c3nonc23)nnc1-c1ccccc1 | Not Active | Not Active | Active | Not Active | Active | Not Active |
| Cc1ccc(S(=O)(=O)C2=CS(=O)(=O)c3ccccc32)cc1 | Not Active | Not Active | Active | Not Active | Active | Not Active |
| O=S(=O)(Nc1ccc(O)c(Br)c1)c1ccc(Cl)cc1 | Not Active | Not Active | inactive | Not Active | inactive | Not Active |
| Cc1ccc(S(=O)(=O)C[n+]2sc(N(c3ccccc3)c3ccccc3)nc2-c2ccccc2)cc1 | – | – | inactive | – | inactive | – |
| COc1ccc(-c2nc(N)s[n+]2-c2ccccc2)cc1.[Cl-] | Not Active | Not Active | Active | Not Active | Active | Not Active |
| O=S(=O)(C[n+]1sc(Nc2ccc(Cl)cc2Cl)nc1-c1ccccc1)c1ccccc1.[Cl-] | Not Active | Not Active | Active | Not Active | Active | Not Active |
| Cc1ccc(-c2nnc(SC3CC(=O)N(c4ccc5ccccc5c4)C3=O)[nH]2)cc1 (stereo unspecified) | Not Active | Not Active | Active | Not Active | Active | Not Active |
| O=S(=O)(Nc1cc(Sc2ccccc2)c(O)c2ccccc12)c1ccccc1 | Not Active | Not Active | Active | Not Active | Active | Not Active |
| CCOc1ccc(Nc2nc(-c3ccc(C)cc3)[n+](Cc3ccc([N+](=O)[O-])cc3)s2)cc1.[Br-] | Not Active | Not Active | Active | Not Active | Active | Not Active |
| c1ccc(C[n+]2sc(Nc3ccccc3)nc2-c2ccccc2)cc1 | – | – | Active | – | Active | – |
